ChEMBL document CHEMBL1149782, “Synthesis and antifungal activity of some new 3-hydroxy-2-(1-phenyl-3-aryl-4-pyrazolyl) chromones” (2008)

Columns and labels:
Format in all cases: functional
Fusarium oxysporum [1] = test: Antifungal activity against Fusarium oxysporum at 100 ppm after 96 hrs
Method in brief: (§1)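 Poisoned-food assay on potato dextrose agar (200 g potato per litre, boiled and filtered) with compound mixed into sterilized medium at final 100, 500 or 1000 ppm. Plates were centre-inoculated with mycelial discs from 7-day PDA cultures and incubated at 28 ± 1 °C. Colony diameter was measured at two right angles after 96 h. Inhibition = (C − T) × 100/C against compound-free control, mean of three replicates ± SD, two-way ANOVA.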

Helminthosporium [2] = test: Antifungal activity against Helminthosporium species at 100 ppm after 96 hrs; method in brief: as §1
Alternaria alternata [3] = test: Antifungal activity against Alternaria alternata at 100 ppm after 96 hrs; method in brief: as §1
Fusarium oxysporum [4] = test: Antifungal activity against Fusarium oxysporum at 1000 ppm after 96 hrs; method in brief: as §1
Fusarium oxysporum [5] = test: Antifungal activity against Fusarium oxysporum at 500 ppm after 96 hrs; method in brief: as §1
Helminthosporium [6] = test: Antifungal activity against Helminthosporium species at 1000 ppm after 96 hrs; method in brief: as §1
Alternaria alternata [7] = test: Antifungal activity against Alternaria alternata at 1000 ppm after 96 hrs; method in brief: as §1
Helminthosporium [8] = test: Antifungal activity against Helminthosporium species at 500 ppm after 96 hrs; method in brief: as §1
Alternaria alternata [9] = test: Antifungal activity against Alternaria alternata at 500 ppm after 96 hrs; method in brief: as §1

| SMILES | inhibition at 100 ppm (Fusarium oxysporum [1]) [%] | inhibition at 100 ppm (Helminthosporium [2]) [%] | inhibition at 100 ppm (Alternaria alternata [3]) [%] | inhibition at 1000 ppm (Fusarium oxysporum [4]) [%] | inhibition at 500 ppm (Fusarium oxysporum [5]) [%] | inhibition at 1000 ppm (Helminthosporium [6]) [%] | inhibition at 1000 ppm (Alternaria alternata [7]) [%] | inhibition at 500 ppm (Helminthosporium [8]) [%] | inhibition at 500 ppm (Alternaria alternata [9]) [%] |
| --- | --- | --- | --- | --- | --- | --- | --- | --- | --- |
| O=c1c(O)c(-c2cn(-c3ccccc3)nc2-c2ccc([N+](=O)[O-])cc2)oc2ccccc12 | 8.57 | 1.31 | 0 | 14.2 | 11.4 | 14.4 | 16.1 | 1.31 | 16.1 |
| COc1ccc(-c2nn(-c3ccccc3)cc2-c2oc3ccccc3c(=O)c2O)cc1 | 55.5 | 59.7 | 73.5 | 64.2 | 55.3 | 77.6 | 77.3 | 59.7 | 75.4 |
| O=c1c(O)c(-c2cn(-c3ccccc3)nc2-c2ccc(Br)cc2)oc2ccccc12 | 34.2 | 39 | 25.4 | 41.4 | 35.7 | 39.2 | 34.5 | 39.2 | 29 |
| O=c1c(O)c(-c2cn(-c3ccccc3)nc2-c2ccc(Cl)cc2)oc2ccccc12 | 0 | 0 | 0 | 0 | 0 | 21.4 | 38.2 | 1.19 | 38.2 |
| O=c1c(O)c(-c2cn(-c3ccccc3)nc2-c2ccccc2)oc2ccccc12 | 33.9 | 31 | 15 | 51.7 | 39.2 | 71.2 | 52.8 | 50.5 | 41.5 |
| O=c1c(O)c(-c2cn(-c3ccccc3)nc2-c2ccc(F)cc2)oc2ccccc12 | 8.9 | 12.3 | 30.1 | 16 | 8.9 | 58.6 | 50.9 | 28.7 | 43.3 |
| Cc1ccc(-c2nn(-c3ccccc3)cc2-c2oc3ccccc3c(=O)c2O)cc1 | 50 | 73.8 | 60 | 55.7 | 51.4 | 76.1 | 61.8 | 73.8 | 61.8 |
| C[C@@H]1C[C@@H]([C@H](O)CC2CC(=O)NC(=O)C2)C(=O)[C@@H](C)C1 [CYCLOHEXIMIDE] | 39.2 | 38.5 | 40.2 | 50.2 | 43.4 | 50 | 50.6 | 41.5 | 45.5 |
